DENV2 CPE: inhibitors of DENV2 cytopathic effect. DENV2-infected cells, cytopathic effect rescue, plate reader. CPE inhibition, % at 9.99 µM. 350,000 tested, 1.7% active; in the data active = CPE inhibition above about 20%, passing the limit was not always enough; inconclusive = no clear call, values can overlap the other calls; tested in BHK-21 cells
E-sel inducer: E-selectin induction on HUVECs. 260,000 tested, 0.37% active. HUVEC E-selectin immunofluorescence imaging; normalized: neutral wells 0, TNF-alpha wells 100. P16581. activation, % at 7.58 µM;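 active = mean E-selectin-positive cell signal at least 10% of the positive control, reached in at least 60% of replicates, without over 20% cell loss; inconclusive = no rule given, readout overlaps actives, possibly toxicity-flagged; inactive = the rest, including those meeting only one limit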
Target sequence (P16581 whole entry, looked up): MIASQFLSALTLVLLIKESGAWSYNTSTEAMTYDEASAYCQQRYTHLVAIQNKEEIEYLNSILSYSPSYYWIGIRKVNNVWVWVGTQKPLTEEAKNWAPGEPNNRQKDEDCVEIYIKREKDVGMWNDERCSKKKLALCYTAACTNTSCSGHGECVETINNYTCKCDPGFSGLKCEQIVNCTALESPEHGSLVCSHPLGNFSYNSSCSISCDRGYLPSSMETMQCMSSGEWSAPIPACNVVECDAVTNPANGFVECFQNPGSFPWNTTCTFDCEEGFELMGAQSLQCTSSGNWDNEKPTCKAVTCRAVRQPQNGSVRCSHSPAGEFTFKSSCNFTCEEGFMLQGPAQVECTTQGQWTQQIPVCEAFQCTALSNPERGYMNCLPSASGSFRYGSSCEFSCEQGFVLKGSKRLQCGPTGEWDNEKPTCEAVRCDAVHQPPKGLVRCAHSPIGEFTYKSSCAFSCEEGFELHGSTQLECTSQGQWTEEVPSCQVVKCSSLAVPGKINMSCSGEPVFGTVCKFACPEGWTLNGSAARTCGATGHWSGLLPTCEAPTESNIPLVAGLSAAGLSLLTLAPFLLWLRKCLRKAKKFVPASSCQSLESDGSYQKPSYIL
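Read-out basis: % PE-positive cells; Test system: HUVEC primary endothelial cells; Technique: immunofluorescence imaging; Dosing: single-point compound dose.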
XiGFP reactiv: reactivates the inactive X chromosome in mouse fibroblasts | XiGFP mouse fibroblasts, % GFP-positive cells imaging, 3 d; cells co-treated with 5-aza-dC sensitizer; scaled so ellipticine positive control = 100% | activation, % at 7.58 µM | 360,000 tested, 0.055% active;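 active = mean normalized replicate activation at least 10% and every replicate at or above 10%; inconclusive = only one of the two criteria met; inactive = mean below 10% and not all replicates reach 10%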
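Material: XiGFP fibroblasts, SV40-immortalized. Buffer or medium: DMEM plus 5-aza-dC sensitizer. Compound: single concentration per compound, delivered by pin transfer. Times: 3 days compound exposure. Controls: ellipticine 6 µM.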
S100A4 MyoIIA: S100A4-myosin IIA interaction inhibition; P26447; 360,000 tested, 0.14% active; inhibition, % at 10.7 µM; S100A4/TAMRA-MyoIIA peptide fluorescence polarization;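 active = mean inhibition of at least 70% across replicates, with every replicate also reaching that level; inconclusive = mean inhibition reaches 70% but some replicates fall short; inactive = mean inhibition below 70%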
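Material: S100A4 monomer (human). Medium: Calcium-containing HEPES buffer, pH 7.2. Probe or stimulus: labelled myosin peptide probe, 5 nM. Compound dosing: one concentration per compound. Timing: polarization read 5 min after assay mix addition, stable 5–60 min. Benchmarks: DMSO as neutral control, TFP as positive control.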
Hits are given with their value; i = inactive; ? = inconclusive; nt = no result shown; ! = not active in a repeat. In the library only some 2% were active in any assay of this set; here they are far more common.

SMILES	DENV2 CPE	E-sel inducer	XiGFP reactiv	S100A4 MyoIIA
COc1ccccc1-c1ccc2n(c1=O)C[C@H]1[C@H](CO)[C@@H](C(=O)N[C@H](C)c3ccccc3)[C@@H]2N1C	74.0	i	i	i
Cc1noc(C)c1S(=O)(=O)Nc1ccc2c(c1)C(=O)N([C@@H](C)CO)C[C@H](C)[C@H](CN(C)C(=O)C1CCCCC1)OCCCC[C@@H](C)O2	i	i	i	i
Cc1cccc(CN2[C@H](COC(=O)Nc3ccccc3)C=CS2(=O)=O)c1	i	i	i	i
CCC(=O)N1C[C@H](O)COC[C@H]2O[C@H](CC(=O)NCc3cc(F)cc(F)c3)CC[C@@H]21	i	i	i	88
COc1ccc(S(=O)(=O)N(C)C[C@H]2Oc3c(NC(=O)Nc4c(C)noc4C)cccc3C(=O)N([C@@H](C)CO)C[C@H]2C)cc1	i	174.5!	i	i
C[C@H]1CN([C@@H](C)CO)C(=O)c2cccc(NS(=O)(=O)c3ccccc3)c2O[C@H]1CN(C)Cc1ccc(C(F)(F)F)cc1	78.0	i	i	i
CCc1ccc(N2CC(C(=O)OCC(=O)Nc3ccc([N+](=O)[O-])cc3)CC2=O)cc1 (stereo not drawn)	i	i	i	i
CCc1sc(N)nc1-c1ccccc1	i	nt	i	i
CC(=O)N1C[C@H]2CON(C)[C@H]2C[C@H]1c1cccc(-c2ccc(C#N)cc2)c1	21.4	i	i	i
Nc1sc(-c2ccccc2)cc1C(=O)NCCN1CCOCC1	26	i	i	i
CC1=NN(c2ccc(C(=O)O)cc2)C(=O)/C1=C\c1ccc(OC(=O)c2cccs2)cc1	i	i	i	i
COc1cc(F)c(S(=O)(=O)N2CCOc3ccccc32)cc1OC	i	i	i	i
COc1ccc(OC)c(S(=O)(=O)N2CCN(c3c(C)cccc3C)CC2)c1	27	i	i	i
CC(=O)N(C)C[C@@H]1Oc2ccccc2CC(=O)N(C)C[C@@H]1C	nt	nt	i	nt
Cc1noc(C)c1S(=O)(=O)Nc1ccc2c(c1)C(=O)N([C@@H](C)CO)C[C@H](C)[C@@H](CN(C)C(=O)Nc1ccccc1)O2	21	i	i	i
Cc1cc(C)c2nc(NC(=O)c3ccc4c(=O)n5c(nc4c3)CCCCC5)sc2c1	i	35	i	i
Cc1cc(C)n2c(NC3CCCC3)c(-c3cccnc3)nc2n1	22	i	i	i
COc1ccc(S(=O)(=O)Nc2ccc3c(c2)C(=O)N([C@@H](C)CO)C[C@@H](C)[C@@H](CN(C)Cc2ccc(C(=O)O)cc2)OCCCC[C@H](C)O3)cc1	26	i	i	i
C[C@H](CO)N1C[C@H](C)[C@H](CN(C)S(=O)(=O)c2cccs2)OCCCC[C@H](C)Oc2ccc(NS(=O)(=O)c3ccc(F)cc3)cc2C1=O	31	nt	i	i
COC(=O)COc1ccc2c(=O)c(-c3ccccc3OC)coc2c1	i	nt	i	i
COc1ccc2c3c([nH]c2c1)[C@@H](CO)N(C(=O)Nc1ccc(F)cc1)CC31CCN(Cc2cc(-c3ccccc3)on2)CC1	i	i	i	i
COc1cc(C(CCN2CCOCC2)c2c(OC)cc(OC)c3c2OC(=O)CC3c2ccc(N(C)C)cc2)cc(OC)c1OC (stereo not drawn)	i	i	i	i
CS(=O)(=O)Nc1ccc2c(c1)[C@@H]1C[C@@H](CC(=O)NCc3ccncc3)O[C@H](CO)[C@@H]1O2	?	i	i	i
CN(Cc1ccccc1)C(=O)CCS(=O)(=O)c1cc2c(cc1Cl)NC(=O)CO2	i	nt	i	i
CC1(c2nnnn2Cc2ccccc2)CCC(=O)N1CCOc1ccccc1 (stereo not drawn)	92.1	i	i	i
SMILES	DENV2 CPE	E-sel inducer	XiGFP reactiv	S100A4 MyoIIA
COCC(=O)N1C[C@H](C)[C@H](OC)CN(C)C(=O)c2cc(NC(=O)c3ccc(F)cc3)ccc2OC[C@H]1C	i	i	i	i
Cc1ccc(S(=O)(=O)NCC[C@H]2CC[C@@H](NC(=O)Nc3ccccc3F)[C@H](CO)O2)cc1	20	i	i	i
O=S(=O)(c1ccccc1)N1CC2(C1)[C@H](c1ccccc1)[C@@H](CO)N2CC1CCCC1	i	i	i	i
CN1CCN(C(=O)C[C@H]2C=C[C@@H](NC(=O)Nc3ccccc3F)[C@@H](CO)O2)CC1	i	i	i	i
O=C(Nc1ccccc1F)N[C@@H]1CC[C@H](CCNC(=O)C2CCCCC2)O[C@H]1CO	i	i	i	90
COc1cccc(CNC(=O)c2cc3c(c(-c4cccc(-c5cccc(C#N)c5)c4)n2)[C@H](CCO)N(S(=O)C(C)(C)C)C3)c1 (stereo partly drawn)	i	49	i	i
CC1=C(C(=O)N(C)C)CC(CC(=O)NCCN2CCOCC2)C(=O)N1Cc1ccc(C(C)(C)C)cc1 (stereo not drawn)	i	i	i	i
CN(C(=O)Nc1ccc(F)cc1)[C@H]1C[C@H]2c3[nH]c4ccccc4c3CCN2C(=O)[C@H]1CO	43.9	nt	i	i
Cc1csc(NC(=O)CSc2ccc([N+](=O)[O-])cn2)n1	?	i	i	i
Cc1noc(C)c1S(=O)(=O)Nc1ccc2c(c1)CC(=O)N([C@H](C)CO)C[C@H](C)[C@H](CN(C)C(=O)Nc1ccccc1)O2	i	i	i	i
COc1ccc(Nc2n[nH]c(C)c2[N+](=O)[O-])cc1	i	nt	i	i
C[C@@H]1CN([C@H](C)CO)C(=O)c2cc(C3=CCCC3)cnc2O[C@@H]1CN(C)Cc1ccc(F)cc1	i	i	i	105
Cc1noc(C)c1S(=O)(=O)Nc1ccc2c(c1)C(=O)N([C@H](C)CO)C[C@@H](C)[C@@H](CN(C)C(=O)NC(C)C)OCCCC[C@H](C)O2	i	nt	i	i
COc1cc(CCCN2CCNC[C@H]2Cc2ccc(O)cc2)cc(OC)c1OC	i	i	i	i
N#C/C(=C\c1ccc(N2CCCCC2)o1)C(=O)Nc1cccc(Br)c1	nt	nt	94	nt
CC(C)C#Cc1ccc([C@H]2[C@H](C#N)N(C(=O)C3CCC3)[C@H]2CO)cc1	57	i	i	i
O=C(Nc1ccc2nc3n(c(=O)c2c1)CCCC3)c1cccc(F)c1	i	nt	i	i
CC(C)(O)CN(C(=O)C(c1ccccc1)c1ccccc1)C1CCCCC1	i	i	i	i
CC1CCN(c2ccc3c(c2)S(=O)(=O)c2cccc(C(=O)NC4CCCCC4)c2C3=O)CC1	34	i	i	i
Cc1nc(N2CCN(c3ccccn3)CC2)c2c(C)c(C(=O)Nc3ccc(F)cc3Cl)sc2n1	i	43.5	i	i
Cc1ccc(S(=O)(=O)Oc2ccccc2/C=C2/SC(=O)NC2=O)cc1	i	i	i	i
CC(C)C[C@@H]1NC(=O)[C@H]2C[C@@H](C(=O)NCCCCCN)[C@@H](c3cccc(OCCO)c3)N2C1=O	31.8	nt	nt	i
O=C(Nc1ccc(S(=O)(=O)Nc2ncccn2)cc1)c1cccc([N+](=O)[O-])c1	71	i	i	i
Cc1nn(C)cc1CN(C)C(=O)c1ccc(OC2CCN(Cc3ccccn3)CC2)cc1	i	nt	i	i
Cc1ccc(S(=O)(=O)NC(C)C(=O)N2CCOCCOCCOCC2)cc1 (stereo not drawn)	i	i	i	i
CO[C@@H]1CN(C)C(=O)c2cc(NC(=O)CC(F)(F)F)ccc2OC[C@H](C)N(C(=O)C2CC2)C[C@H]1C	i	i	i	i
COc1ccccc1S(=O)(=O)N1CC[C@@H]2[C@@H](CO)Nc3ccc(-c4ccccc4F)cc3[C@@H]21	i	i	i	i

Screening results from PubChem BioAssay.
